Assays:
Cavia porcellus [1] = species: Cavia porcellus; assay: Calcium channel agonist activity causing a 50% increase in maximum contractile response on guinea pig left atrium; No effect; assay type: functional, Cardiac atrium
Outline: (§1)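 Guinea pig left atrium (GPLA) preparation exposed to increasing test compound concentrations. […] Number of experiments varies per compound. For weak responders, percent increase in contractile force recorded at individual concentrations.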

Cavia porcellus [2] = species: Cavia porcellus; assay: Inhibition of carbachol-induced tonic contractile response in guinea pig ileal longitudinal smooth muscle; assay type: functional
Outline: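 Guinea pig ileal longitudinal smooth muscle contracted by the muscarinic agonist carbachol (1.6 × 10⁻⁷ M). Slow, Ca²⁺-dependent tonic component measured. […] Reported ± SEM, n = 3.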

Cavia porcellus [3] = species: Cavia porcellus; assay: Compound was tested for calcium channel agonistic activity, causing a 50% increase of the maximum contractile response on guinea pig left atrium.; assay type: functional, Cardiac atrium; outline: as §1
Cavia porcellus [4] = species: Cavia porcellus; assay: Calcium channel agonist activity causing a 50% increase in maximum contractile response on guinea pig left atrium; 'c' means Weak agonist; assay type: functional, Cardiac atrium; outline: as §1
[5] = Cavia porcellus, Cardiac atrium

| EC50 (Cavia porcellus [3]; [5]) [µM] | SMILES | other results |
| --- | --- | --- |
| 1.74 | CC1=NC(C)=C([N+](=O)[O-])C(c2cccnc2)/C1=C(\O)OCC(C)C (configuration not stated) |  |
| 8.84 | CCO/C(O)=C1\C(C)=NC(C)=C([N+](=O)[O-])C1c1cccnc1 (configuration not stated) |  |
| 37.7 | COCCO/C(O)=C1\C(C)=NC(C)=C([N+](=O)[O-])C1c1ccncc1 (configuration not stated) |  |
| 6.46 | CCO/C(O)=C1\C(C)=NC(C)=C([N+](=O)[O-])C1c1ccncc1 (configuration not stated) |  |
| 70 | CO/C(O)=C1\C(C)=NC(C)=C([N+](=O)[O-])C1c1cccnc1 (configuration not stated) |  |
| 8.51 | CC1=NC(C)=C([N+](=O)[O-])C(c2ccncc2)/C1=C(\O)OCC(C)C (configuration not stated) |  |
| 49.4 | COCCO/C(O)=C1\C(C)=NC(C)=C([N+](=O)[O-])C1c1cccnc1 (configuration not stated) |  |
| 48.5 | CO/C(O)=C1\C(C)=NC(C)=C([N+](=O)[O-])C1c1ccncc1 (configuration not stated) |  |
| 3.28 | CC1=NC(C)=C([N+](=O)[O-])C(c2cccnc2)/C1=C(\O)OC1CCCC1 (configuration not stated) |  |
| 14.6 | CC1=NC(C)=C([N+](=O)[O-])C(c2cccnc2)/C1=C(\O)OC(C)(C)C (configuration not stated) |  |
| 22.8 | CCO/C(O)=C1\C(C)=NC(C)=C([N+](=O)[O-])C1c1ccccn1 (configuration not stated) | IC50 (Cavia porcellus [2]; Cavia porcellus): 5 µM |
| 2.76 | CC1=NC(C)=C([N+](=O)[O-])C(c2cccnc2)/C1=C(\O)OC1CCCCC1 (configuration not stated) |  |

Further lines, the compound ahead of its results:

| SMILES | EC50 (Cavia porcellus [3]; [5]) [µM] | other results |
| --- | --- | --- |
| CO/C(O)=C1\C(C)=NC(C)=C([N+](=O)[O-])C1c1ccccn1 (configuration not stated) |  | EC50 (Cavia porcellus [1]): Not Active; IC50 (Cavia porcellus [2]; Cavia porcellus): 212 µM |
| CC1=NC(C)=C([N+](=O)[O-])C(c2ccncc2)/C1=C(\O)OC(C)(C)C (configuration not stated) | 2.82 |  |
| CC1=NC(C)=C([N+](=O)[O-])C(c2ccccn2)/C1=C(\O)OCC(C)C (configuration not stated) | 9.1 | IC50 (Cavia porcellus [2]; Cavia porcellus): 2.61 µM |
| CC1=NC(C)=C([N+](=O)[O-])C(c2ccncc2)/C1=C(\O)OC1CCCCC1 (configuration not stated) | 4.94 |  |
| CC1=NC(C)=C([N+](=O)[O-])C(c2ccccn2)/C1=C(\O)OC1CCCCC1 (single isomer, unassigned; (+)) |  | IC50 (Cavia porcellus [2]): 5.27 µM; EC50 (Cavia porcellus [3]): 8.45 µM |
| CC1=NC(C)=C([N+](=O)[O-])C(c2ccccn2)/C1=C(\O)OC(C)(C)C (configuration not stated) | 1810 | IC50 (Cavia porcellus [2]; Cavia porcellus): 1.93 µM |
| CC1=NC(C)=C([N+](=O)[O-])C(c2ccccn2)/C1=C(\O)OC1CCCCC1 (single isomer, unassigned; (-)) |  | EC50 (Cavia porcellus [4]): Partial agonist; IC50 (Cavia porcellus [2]): 0.0748 µM |
| COCCO/C(O)=C1\C(C)=NC(C)=C([N+](=O)[O-])C1c1ccccn1 (configuration not stated) | 9.7 | IC50 (Cavia porcellus [2]; Cavia porcellus): 94.7 µM |
| CC1=NC(C)=C([N+](=O)[O-])C(c2ccccn2)/C1=C(\O)OC1CCCC1 (configuration not stated) | 19.8 | IC50 (Cavia porcellus [2]; Cavia porcellus): 0.45 µM |
| CC1=NC(C)=C([N+](=O)[O-])C(c2ccncc2)/C1=C(\O)OC1CCCC1 (configuration not stated) | 4.25 |  |
| CC1=NC(C)=C([N+](=O)[O-])C(c2ccccn2)/C1=C(\O)OC1CCCCC1 (stereo in doubt; 14a) |  | IC50 (Cavia porcellus [2]): 0.842 µM; EC50 (Cavia porcellus [3]): 3.7 µM |

Reference: ChEMBL document CHEMBL1131300, “Synthesis and calcium channel-modulating effects of alkyl (or cycloalkyl) 1,4-dihydro-2,6-dimethyl-3-nitro-4-pyridyl-5-pyridinecarboxylate racemates and enantiomers” (J Med Chem, 1998)
